Screens as filed in PubChem.
Most compounds without a hit are left out; they make up all but 4.8% or so of the library.
T cruzi repl = blocks replication of Trypanosoma cruzi. T. cruzi beta-gal in NIH3T3, luminescence, 90 h. inhibition, % (no concentration beside the values). 1.4% of 300,000 active. AID 1885;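 active = mean inhibition across valid replicates above about 55%, limit read from the data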;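 also: signal also drops with host cell toxicity which is not excluded here; 0% = plate median of DMSO wells and 100% = zero luminescence signal; higher percent means less beta-gal luminescence so fewer parasites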
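System – NIH/3T3 host cells with β-galactosidase reporter T. cruzi · Doses – single 50 nL compound addition per well in DMSO · Reagent – 5000 T. cruzi trypomastigotes/well · Medium – Low-serum DMEM with 2% FBS · Timing – ≥90 h infection period, 3 h prior cell attachment · Evaluation – parasite load inhibition, % · Technique – GalScreen luminescence, 60 min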
697 NFkB inh = lowers PMA/ionomycin-induced NF-kB signal in 697 B cells; 697 B-cell NF-kB luciferase reporter, 16 h; inhibition, % at 4 µM; 0.33% of 330,000 active; AID 435022; in the data active = inhibition above about 35%
HSF1 inhib = HSF1 inhibition; NIH3T3-HGL HSE-luciferase, MG132-induced, luminescence 8 h; hits give low values; activity change, negative = inhibition, % at 7.5 µM (by protocol); 0.77% of 300,000 active;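 active = more than half of replicate wells show activity change below -50%, luminescence cut by over half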;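 also: luciferase reports HSF-1 transcriptional activity via heat shock element; 0% = median of DMSO wells and -100% = zero luminescence signal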
GPR7 antagonist = antagonists of human GPR7 (neuropeptides B/W receptor 1) | GPR7-expressing cells, fluorescence antagonist assay | P48145 | inhibition, % at 4.4 µM | AID 1861 | 1.1% of 290,000 active; in the data active = inhibition above about 16%, passing the limit was not always enough;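 also: cells stimulated with the agonist NPW; 0% = agonist with vehicle and 100% = vehicle without agonist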
Target sequence (P48145 whole entry, looked up): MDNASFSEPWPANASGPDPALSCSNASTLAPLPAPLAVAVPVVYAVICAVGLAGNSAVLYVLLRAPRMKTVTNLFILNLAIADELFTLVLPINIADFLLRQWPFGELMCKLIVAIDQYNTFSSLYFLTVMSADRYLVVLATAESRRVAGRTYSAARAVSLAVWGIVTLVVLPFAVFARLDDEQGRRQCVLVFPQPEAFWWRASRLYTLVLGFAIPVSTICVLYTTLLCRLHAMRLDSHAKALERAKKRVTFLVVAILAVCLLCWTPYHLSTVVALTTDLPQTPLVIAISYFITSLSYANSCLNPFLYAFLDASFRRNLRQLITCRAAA
HSF1 activator = increases HSF-1 driven luciferase reporter signal | 1.7% of 300,000 active | activation, % at 9 µM | NIH3T3-HGL HSF-1 luciferase reporter, MG132, 8 h; 100% = twice DMSO control signal | AID 504408;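 active = mean replicate activation of at least 50% with a set share of replicates each reaching 50%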;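 also: 0% = median of the neutral control wells and 100% = twice that signal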
Jurkat NFkB inh = inhibitors of the PMA/ionomycin-induced NF-kB reporter in Jurkat cells; PMA/ionomycin-induced NF-kB luciferase reporter, luminescence; inhibition, % at 4 µM; 0.53% of 330,000 active; AID 435003; in the data active = inhibition above about 50%
The depositor's hits bear a star; · = no result given.

SMILES	T cruzi repl	697 NFkB inh	HSF1 inhib	GPR7 antagonist	HSF1 activator	Jurkat NFkB inh
COc1ccc(NC(=O)c2ccc(Br)o2)cc1	0	-43	24	6	38	-64
Cc1cc(C)c(NC(=O)c2ccc[n+](Cc3ccc([N+](=O)[O-])cc3)c2)c(C)c1	1	19	-1	-5	-2	-1
COc1cccc(C(=O)N/N=C(/c2ccccc2)c2ccccn2)c1	55*	-44	2	10	-15	27
COc1cc(O)c(C(=O)/C=C/c2ccccc2)c(OC)c1	-53	-1	125	0	107*	5
O=C(Nc1ccc2c(c1)OCO2)C1CCCN(c2nc3ccccc3s2)C1 (stereo not given)	11	0	32	-15	77*	9
O=Cc1ccccc1-n1cccn1	-13	5	-2	1	8	5
COc1cccc(/C=N/Nc2nc(-c3cccnc3)nc3ccccc23)c1	6	12	1	-11	1	-16
COc1cccc(OCC(O)CN2CCN(CCN3C(=O)c4cccc5cccc(c45)C3=O)CC2)c1 (stereo not given)	70*	-30	4	-2	5	-29
CC(C)(C)c1ccc(Oc2ncccc2NC(=O)c2cccs2)cc1	18	-18	1	-2	-4	22
O=C(Nc1ccc(N2CCCCC2)cc1)c1cc([N+](=O)[O-])cc([N+](=O)[O-])c1	60*	-13	-1	-15	-7	1
O=C(CSc1nc2c(sc3ccccc32)c(=O)n1CCCN1CCCC1)NCc1ccccc1	7	16	1	-8	-6	-8
COc1ccc(CNc2nc3c(c(=O)[nH]c(=O)n3C)n2Cc2ccccc2C)cc1	-1	10	-69*	-10	-79	2
O=C(COc1ccc(S(=O)(=O)N2CCCC2)cc1)NCc1cccnc1	-6	17	0	-8	-8	13
CCC(C)C(NS(=O)(=O)c1ccc(C)cc1)C(=O)O (stereo not given)	0	-3	3	3	0	3
NC(=S)N/N=C/c1ccc2ccccc2c1	58*	-47	-4	-5	0	-24
CCCNC(=O)C(Cc1ccc(I)cc1)NC(=O)c1ccc(C#N)cc1 (stereo not given)	·	8	·	·	·	12
Nc1nc(Nc2cccc(F)c2)nc(NCc2ccco2)c1[N+](=O)[O-]	25	-55	25	-20	54*	-27
O=C(COc1ccc2c(-c3ccccc3)cc(=O)oc2c1)N[C@H](Cc1c[nH]c2ccccc12)C(=O)O	-3	10	4	11	11	-1
COc1cc(C(=O)N/N=C(\C)c2ccccn2)cc(OC)c1OC	16	6	1	5	-4	32
Cc1cccc2sc(NC(=O)C3CCN(S(=O)(=O)c4cc([N+](=O)[O-])ccc4Cl)CC3)nc12	68*	-6	25	11	21	23
O=C(CC(Sc1ccc(Br)cc1)C(=O)O)c1ccc(F)cc1 (stereo not given)	73*	-18	-6	2	-28	0
CC(=O)n1cc(Nc2ccc([N+](=O)[O-])cc2)c2ccccc21	-10	21	2	-4	7	-15
Cc1cc(C)c(C(=O)Cn2cnc3cc([N+](=O)[O-])ccc3c2=O)cc1C	68*	22	8	11	11	-9
Cc1cccc(NC(=O)Nc2cnccn2)c1	-12	-7	1	5	-5	17
O=C(NCCc1cccc(Cl)c1)c1cc2ccccc2oc1=O	-4	17	187	-9	278*	-1
Cc1cccc(N2CCN(C(=O)CCCCCn3c(=S)[nH]c4ccc(N5CCOCC5)cc4c3=O)CC2)c1C	65*	-54	-8	-20	-4	-10
CN(c1ccccc1)S(=O)(=O)c1ccc(C(=O)Nc2ccncc2)cc1	70*	16	-8	·	-10	7
COc1ccc(NC(=O)CSc2nc3ccccc3nc2N2CCCC2)c(OC)c1	1	-6	3	-4	-12	-4
